Measured values taken from ChEMBL document CHEMBL3616400, “Design, Synthesis, and Evaluation of Triazole Derivatives That Induce Nrf2 Dependent Gene Products and Inhibit the Keap1-Nrf2 Protein-Protein Interaction” (J Med Chem, 2015).
Calls of active or inactive are those of the source. The rule behind the calls is not given here.

Tests used:
[1] = target: Keap1/Nrf2 (Homo sapiens) (UniProt Q16236+Q14145); assay: Inhibition of kelch domain of Keap1 (unknown origin) interaction to high affinity ETGE motif from Nrf2 unknown origin) at 100 uM by fluorescence polarization assay; type: protein assay
Sequence of Keap1/Nrf2 (Homo sapiens) (Q14145 whole entry, looked up, the tested form may be a part): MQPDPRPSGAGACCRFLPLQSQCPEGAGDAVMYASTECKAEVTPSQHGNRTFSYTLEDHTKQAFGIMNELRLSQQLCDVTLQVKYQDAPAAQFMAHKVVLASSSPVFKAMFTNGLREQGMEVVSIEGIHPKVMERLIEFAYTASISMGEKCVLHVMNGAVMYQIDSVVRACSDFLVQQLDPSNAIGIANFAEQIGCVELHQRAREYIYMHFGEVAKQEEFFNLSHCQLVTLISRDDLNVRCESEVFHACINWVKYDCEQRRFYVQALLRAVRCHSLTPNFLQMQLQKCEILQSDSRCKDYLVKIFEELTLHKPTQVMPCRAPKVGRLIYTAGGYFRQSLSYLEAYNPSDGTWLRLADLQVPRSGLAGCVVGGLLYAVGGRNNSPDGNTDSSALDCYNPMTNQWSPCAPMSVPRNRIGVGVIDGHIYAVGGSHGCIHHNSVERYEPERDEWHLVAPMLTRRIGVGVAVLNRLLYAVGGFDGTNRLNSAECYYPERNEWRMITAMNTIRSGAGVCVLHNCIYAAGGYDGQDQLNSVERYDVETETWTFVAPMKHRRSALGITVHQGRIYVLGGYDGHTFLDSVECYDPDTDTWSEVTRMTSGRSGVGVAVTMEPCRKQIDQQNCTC
Sequence of Keap1/Nrf2 (Homo sapiens) (Q16236 whole entry, looked up, the tested form may be a part): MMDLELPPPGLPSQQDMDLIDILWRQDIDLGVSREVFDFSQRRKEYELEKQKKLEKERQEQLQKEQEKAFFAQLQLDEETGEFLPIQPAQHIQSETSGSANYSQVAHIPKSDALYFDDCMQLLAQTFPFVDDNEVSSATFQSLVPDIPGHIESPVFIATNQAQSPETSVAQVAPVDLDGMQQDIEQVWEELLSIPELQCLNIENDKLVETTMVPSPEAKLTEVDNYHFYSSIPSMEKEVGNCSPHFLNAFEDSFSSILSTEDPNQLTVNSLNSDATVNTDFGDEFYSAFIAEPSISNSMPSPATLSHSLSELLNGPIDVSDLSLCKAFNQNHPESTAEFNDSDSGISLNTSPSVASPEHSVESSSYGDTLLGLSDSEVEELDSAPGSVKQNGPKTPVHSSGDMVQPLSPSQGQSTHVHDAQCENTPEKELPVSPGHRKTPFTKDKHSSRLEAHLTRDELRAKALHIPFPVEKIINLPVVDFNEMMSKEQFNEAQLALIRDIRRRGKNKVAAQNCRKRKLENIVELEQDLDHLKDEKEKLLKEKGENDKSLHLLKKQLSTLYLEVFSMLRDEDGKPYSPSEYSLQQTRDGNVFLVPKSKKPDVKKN
In short: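 Fluorescence polarization competition. Keap1 Kelch domain with fluorescein-labelled ETGE peptide FITC-β-DEETGEF-OH (β = β-alanine). Displacement measured with a fixed 100 µM inhibitor; percent inhibition reported.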

[2] = target: T1, Nuclear factor erythroid 2-related factor 2 (Mus musculus) (UniProt Q60795); assay: Activation of Nrf2 in mouse Hepa1c1c7 cells assessed as induction of NQO1 production at 10 uM after 24 hrs by MTT colorimetric assay relative to control; type: cell-based
T1 sequence (whole entry): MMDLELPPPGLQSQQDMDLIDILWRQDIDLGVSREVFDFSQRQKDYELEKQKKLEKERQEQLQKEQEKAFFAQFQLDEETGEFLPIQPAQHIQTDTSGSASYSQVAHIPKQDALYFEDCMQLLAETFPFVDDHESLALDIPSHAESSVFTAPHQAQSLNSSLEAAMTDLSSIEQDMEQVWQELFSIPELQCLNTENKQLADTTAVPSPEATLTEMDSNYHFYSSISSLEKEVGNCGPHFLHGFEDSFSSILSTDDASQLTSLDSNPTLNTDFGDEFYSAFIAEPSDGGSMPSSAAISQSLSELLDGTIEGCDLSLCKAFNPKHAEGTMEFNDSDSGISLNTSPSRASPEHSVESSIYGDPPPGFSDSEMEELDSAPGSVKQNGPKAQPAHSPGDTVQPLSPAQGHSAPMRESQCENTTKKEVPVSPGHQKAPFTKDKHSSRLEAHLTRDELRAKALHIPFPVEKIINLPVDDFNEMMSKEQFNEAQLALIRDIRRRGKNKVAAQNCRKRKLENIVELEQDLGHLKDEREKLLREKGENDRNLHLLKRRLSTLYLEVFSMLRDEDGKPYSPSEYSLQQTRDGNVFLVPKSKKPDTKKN
In short: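 Hepa1c1c7 mouse hepatoma cells treated at a fixed 10 µM for 24 h. NQO1 enzyme activity read by colorimetric induction assay and expressed as fold induction over control.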

Keap1/Nrf2 = Keap1/Nrf2 (Homo sapiens, UniProt Q14145); assay: Inhibition of kelch domain of Keap1 (unknown origin) interaction to high affinity ETGE motif from Nrf2 by fluorescence polarization assay; type: protein assay
Sequence of Keap1/Nrf2 (Q16236 whole entry, the tested form may be a part): as the sequence (Q16236 whole entry, looked up, the tested form may be a part) above
Sequence of Keap1/Nrf2 (Q14145 whole entry, the tested form may be a part): as the sequence (Q14145 whole entry, looked up, the tested form may be a part) above
In short: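 Competitive fluorescence polarization, dose-response format. Keap1 Kelch domain with fluorescein-labelled Nrf2 ETGE peptide FITC-β-DEETGEF-OH. EC50 derived from dose-response curves.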

[3] = target: T1, Nuclear factor erythroid 2-related factor 2 (Mus musculus); assay: Activation of Nrf2 in mouse Hepa1c1c7 cells assessed as concentration required to 2 fold induction of NQO1 production after 24 hrs by MTT colorimetric assay; type: cell-based
In short: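 Hepa1c1c7 mouse hepatoma cells exposed to a concentration range for 24 h. NQO1 enzymatic activity measured by colorimetric induction assay. Value reported as CD, the concentration giving a two-fold increase in NQO1 activity.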

Mus musculus = species: Mus musculus; assay: Increase of Nrf2 protein level in mouse Hepa1c1c7 cells at 10 uM after 24 hrs by Western blot analysis; type: functional, cell-based
In short: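 Hepa1c1c7 cells incubated with test compounds at 10 µM for various exposure times, up to 24 h. Nrf2, HO-1 and NQO1 protein levels assessed by Western blot.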

SMILES: O=C(O)c1ccc(-c2cn(-c3cccc(C(=O)O)c3)nn2)cc1
- inhibition [1]: 89.6%
- fold change (FC) [2]: 0.47

SMILES: O=C(O)c1cccc(-n2cc(-c3cccc([N+](=O)[O-])c3)nn2)c1
- inhibition [1]: 80.1%
- fold change (FC) [2]: 0.83
- EC50 (Keap1/Nrf2): 5 µM
- CD [3]: > 10 µM

SMILES: NC(=O)c1cccc(-n2cc(-c3ccc([N+](=O)[O-])cc3)nn2)c1
- inhibition [1]: 62.2%
- fold change (FC) [2]: 0.98

SMILES: O=[N+]([O-])c1cccc(-c2cn(-c3ccc4c(c3)OCO4)nn2)c1
- inhibition [1]: 67.2%
- fold change (FC) [2]: 2.24
- EC50 (Keap1/Nrf2): 15 µM

SMILES: O=C(O)c1ccc(-c2cn(-c3cccc([N+](=O)[O-])c3)nn2)cc1
- inhibition [1]: 87.5%
- fold change (FC) [2]: 1.06

SMILES: O=C(O)c1ccc(-c2cn(-c3ccc(C(=O)O)cc3)nn2)cc1
- inhibition [1]: 77.3%
- fold change (FC) [2]: 0.9

SMILES: Cc1cccc(-n2cc(-c3cccc(-c4nnn[nH]4)c3)nn2)c1
- inhibition [1]: 30.4%
- fold change (FC) [2]: 0.88

SMILES: NC(=O)c1cccc(-c2cn(-c3ccc([N+](=O)[O-])cc3)nn2)c1
- inhibition [1]: 48%
- fold change (FC) [2]: 1.05

SMILES: N#Cc1cccc(-c2cn(-c3cccc(Cl)c3)nn2)c1
- inhibition [1]: 19.9%
- fold change (FC) [2]: 2.39

SMILES: NC(=O)c1cccc(-c2cn(-c3cccc(C(=O)O)c3)nn2)c1
- inhibition [1]: 78.6%
- fold change (FC) [2]: 0.71

SMILES: Cc1c(-c2cnccn2)ssc1=S
- CD [3]: 10.2 µM

SMILES: CSc1cccc(-n2cc(-c3cccc([N+](=O)[O-])c3)nn2)c1
- inhibition [1]: 77.7%
- fold change (FC) [2]: 2.95
- EC50 (Keap1/Nrf2): 38.5 µM

SMILES: NC(=O)c1ccc(-c2cn(-c3cccc([N+](=O)[O-])c3)nn2)cc1
- inhibition [1]: 2.34%
- fold change (FC) [2]: 1.33

SMILES: NC(=O)c1cccc(-n2cc(-c3cccc(C(=O)O)c3)nn2)c1
- inhibition [1]: 96.3%
- fold change (FC) [2]: 1.07

SMILES: NC(=O)c1ccc(-c2cn(-c3ccc(C(=O)O)cc3)nn2)cc1
- fold change (FC) [2]: 0.79

SMILES: O=C(O)c1cccc(-c2cn(-c3ccc([N+](=O)[O-])cc3)nn2)c1
- inhibition [1]: 82.3%
- fold change (FC) [2]: 1.14

SMILES: CC(C)(C)c1cccc(-n2cc(-c3cccc([N+](=O)[O-])c3)nn2)c1
- inhibition [1]: 69.8%
- fold change (FC) [2]: 1.93
- EC50 (Keap1/Nrf2): 37.8 µM
- CD [3]: > 10 µM
- Activity (Mus musculus): inactive

SMILES: NC(=O)c1cccc(-c2cn(-c3cccc([N+](=O)[O-])c3)nn2)c1
- inhibition [1]: 32%
- fold change (FC) [2]: 2.06

SMILES: NC(=O)c1cccc(-n2cc(-c3cccc([N+](=O)[O-])c3)nn2)c1
- inhibition [1]: 65.3%
- fold change (FC) [2]: 2.09

SMILES: NC(=O)c1ccc(-c2cn(-c3cccc(C(N)=O)c3)nn2)cc1
- inhibition [1]: 43.7%
- fold change (FC) [2]: 1.02

SMILES: NC(=O)c1ccc(-c2cn(-c3cccc(C(=O)O)c3)nn2)cc1
- fold change (FC) [2]: 0.79

SMILES: N#Cc1cccc(-c2cn(-c3cccc([N+](=O)[O-])c3)nn2)c1
- inhibition [1]: 59.4%
- fold change (FC) [2]: 2.1

SMILES: O=C(O)c1cccc(-c2cn(-c3cccc(C(=O)O)c3)nn2)c1
- inhibition [1]: 82.3%
- fold change (FC) [2]: 0.86

SMILES: NC(=O)c1ccc(-c2cn(-c3ccc(C(N)=O)cc3)nn2)cc1
- fold change (FC) [2]: 0.98

SMILES: CN(C)c1cccc(-n2cc(-c3cccc([N+](=O)[O-])c3)nn2)c1
- inhibition [1]: 65.4%
- fold change (FC) [2]: 2.91
- EC50 (Keap1/Nrf2): 12.7 µM
- CD [3]: 2 µM

SMILES: CCOc1cccc(-n2cc(-c3cccc(-c4nnn[nH]4)c3)nn2)c1
- inhibition [1]: 39.6%
- fold change (FC) [2]: 1.31

SMILES: O=[N+]([O-])c1cccc(-c2cn(-c3cccc(Cl)c3)nn2)c1
- inhibition [1]: 60.4%
- fold change (FC) [2]: 2.5
- EC50 (Keap1/Nrf2): 8.8 µM
- CD [3]: 0.7 µM

SMILES: Clc1cccc(-n2cc(-c3cccc(-c4nnn[nH]4)c3)nn2)c1
- inhibition [1]: 40.7%
- fold change (FC) [2]: 1.24

SMILES: O=C(O)c1cccc(-c2cn(-c3cccc([N+](=O)[O-])c3)nn2)c1
- inhibition [1]: 63.8%
- fold change (FC) [2]: 0.85

SMILES: NC(=O)c1cccc(-n2cc(-c3ccc(C(=O)O)cc3)nn2)c1
- inhibition [1]: 15.4%
- fold change (FC) [2]: 0.95

SMILES: c1cc(-c2cn(-c3cccc(-c4nnn[nH]4)c3)nn2)cc(-c2nnn[nH]2)c1
- inhibition [1]: 13.7%
- fold change (FC) [2]: 0.84

SMILES: N#Cc1cccc(-c2cn(-c3ccc(C(=O)O)cc3)nn2)c1
- inhibition [1]: 52.8%
- fold change (FC) [2]: 0.98

SMILES: O=[N+]([O-])c1cccc(-c2cn(-c3cccc(F)c3)nn2)c1
- inhibition [1]: 42.6%
- fold change (FC) [2]: 2.27

SMILES: NC(=O)c1ccc(-c2cn(-c3ccc([N+](=O)[O-])cc3)nn2)cc1
- fold change (FC) [2]: 1.02

SMILES: NC(=O)c1ccc(-n2cc(-c3ccc(C(=O)O)cc3)nn2)cc1
- inhibition [1]: 76.5%
- fold change (FC) [2]: 0.86

SMILES: CCOc1cccc(-n2cc(-c3cccc(C#N)c3)nn2)c1
- inhibition [1]: 24.5%
- fold change (FC) [2]: 1.3

SMILES: O=[N+]([O-])c1cccc(-c2cn(-c3ccccc3)nn2)c1
- inhibition [1]: 66.9%
- fold change (FC) [2]: 1.95
- EC50 (Keap1/Nrf2): 20.6 µM
- CD [3]: > 10 µM

SMILES: NC(=O)c1cccc(-c2cn(-c3cccc(C(N)=O)c3)nn2)c1
- inhibition [1]: 65.3%

SMILES: NC(=O)c1cccc(-c2cn(-c3ccc(C(=O)O)cc3)nn2)c1
- inhibition [1]: 70.7%
- fold change (FC) [2]: 0.81

SMILES: O=C(O)c1ccc(-n2cc(-c3cccc(-c4nnn[nH]4)c3)nn2)cc1
- inhibition [1]: 70%
- fold change (FC) [2]: 1

SMILES: O=[N+]([O-])c1ccc(-n2cc(-c3cccc([N+](=O)[O-])c3)nn2)cc1
- inhibition [1]: 74.8%
- fold change (FC) [2]: 3.38

SMILES: O=C(O)c1cccc(-n2cc(-c3ccc([N+](=O)[O-])cc3)nn2)c1
- inhibition [1]: 61%
- fold change (FC) [2]: 0.66

SMILES: Cc1cccc(-n2cc(-c3cccc(C#N)c3)nn2)c1
- inhibition [1]: 49.7%
- fold change (FC) [2]: 1.69

SMILES: NC(=O)c1ccc(-n2cc(-c3cccc([N+](=O)[O-])c3)nn2)cc1
- inhibition [1]: 64.5%
- fold change (FC) [2]: 2.08

SMILES: NC(=O)c1ccc(-n2cc(-c3cccc(C(=O)O)c3)nn2)cc1
- inhibition [1]: 87.6%
- fold change (FC) [2]: 0.91

SMILES: O=[N+]([O-])c1cccc(-c2cn(-c3cccc(C(F)(F)F)c3)nn2)c1
- inhibition [1]: 66.9%
- fold change (FC) [2]: 2.54
- EC50 (Keap1/Nrf2): 22.6 µM

SMILES: NC(=O)c1ccc(-n2cc(-c3ccc([N+](=O)[O-])cc3)nn2)cc1
- inhibition [1]: 46.1%
- fold change (FC) [2]: 1.07

SMILES: O=C(O)c1ccc(-n2cc(-c3ccc([N+](=O)[O-])cc3)nn2)cc1
- inhibition [1]: 81.3%
- fold change (FC) [2]: 0.99

SMILES: O=C(O)c1ccc(-c2cn(-c3ccc([N+](=O)[O-])cc3)nn2)cc1
- inhibition [1]: 83.8%
- fold change (FC) [2]: 0.89

SMILES: O=[N+]([O-])c1cccc(-c2cn(-c3cccc(Br)c3)nn2)c1
- inhibition [1]: 68.2%
- fold change (FC) [2]: 2.94
- EC50 (Keap1/Nrf2): 24.5 µM
- CD [3]: 1.2 µM

SMILES: O=[N+]([O-])c1cccc(-n2cc(-c3cccc(-c4nnn[nH]4)c3)nn2)c1
- inhibition [1]: 71.1%
- fold change (FC) [2]: 1.75

SMILES: N#Cc1cccc(-c2cn(-c3cccc(I)c3)nn2)c1
- inhibition [1]: 21.9%
- fold change (FC) [2]: 1.53

SMILES: O=C(O)c1ccc(-n2cc(-c3cccc([N+](=O)[O-])c3)nn2)cc1
- inhibition [1]: 39.4%

SMILES: N#Cc1cccc(-n2cc(-c3cccc([N+](=O)[O-])c3)nn2)c1
- inhibition [1]: 36.8%
- fold change (FC) [2]: 2.33

SMILES: N#Cc1cccc(-c2cn(-c3cccc(C#N)c3)nn2)c1
- inhibition [1]: 58.8%
- fold change (FC) [2]: 1.92

SMILES: Ic1cccc(-n2cc(-c3cccc(-c4nnn[nH]4)c3)nn2)c1
- inhibition [1]: 51.5%
- fold change (FC) [2]: 1.03

SMILES: COc1cccc(-n2cc(-c3cccc([N+](=O)[O-])c3)nn2)c1
- inhibition [1]: 68.2%
- fold change (FC) [2]: 2.56
- EC50 (Keap1/Nrf2): 15 µM
- CD [3]: 4.7 µM

SMILES: O=[N+]([O-])c1ccc(-c2cn(-c3ccc([N+](=O)[O-])cc3)nn2)cc1
- inhibition [1]: 72.6%
- fold change (FC) [2]: 1

SMILES: O=[N+]([O-])c1ccc(-c2cn(-c3cccc([N+](=O)[O-])c3)nn2)cc1
- inhibition [1]: 46.5%
- fold change (FC) [2]: 1.81

SMILES: O=[N+]([O-])c1cccc(-c2cn(-c3cccc([N+](=O)[O-])c3)nn2)c1
- inhibition [1]: 81%
- fold change (FC) [2]: 2.3
- EC50 (Keap1/Nrf2): 11.5 µM

SMILES: CCOc1cccc(-n2cc(-c3cccc([N+](=O)[O-])c3)nn2)c1
- inhibition [1]: 69.3%
- fold change (FC) [2]: 2.48
- EC50 (Keap1/Nrf2): 11.3 µM
